Calls of active or inactive are those of the source. The rule behind the calls is not given here.

Data set [1] concerns Escherichia coli. The data set can be described thus: Antibacterial activity against Escherichia coli ATCC 25922 after 18 hrs in presence of 12.5% human heat-inactivated serum by broth dilution method. Format: functional. The settings on record: ATCC 25922, 18 h. For orientation: Broth dilution looks for growth in wells or tubes with falling amounts of substance.
The subject of data set [2] is Escherichia coli. In words: Antibacterial activity against Escherichia coli ATCC 25922 after 18 hrs in presence of 25% human heat-inactivated serum by broth dilution method. The class given is functional. The settings on record: ATCC 25922, 18 h.
Data set [3] deals with Escherichia coli. The data set can be described thus: Antibacterial activity against Escherichia coli ATCC 25922 after 18 hrs in presence of 50% human heat-inactivated serum by broth dilution method. The class given is functional. The settings on record: ATCC 25922, 18 h.
Data set [4] relates to Escherichia coli. The data set can be described thus: Bactericidal activity against Escherichia coli ATCC 25922 at MBC after 5 hrs by time-kill assay. The class given is functional. Put shortly: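 Time-kill: E. coli ATCC 25922 or C. albicans cgmcc 2.2086 was exposed to peptide at 1× MBC/MFC. At intervals, aliquots were diluted and spread on MHA (bacteria, counted after 24 h at 37 °C) or YPDA (yeast, counted after 48 h at 28 °C). Values are means of three independent assays.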

Data set [5] deals with Candida albicans. In words: Fungicidal activity against fluconazole-resistant Candida albicans 56452 at 0.5 times MFC after 30 passages. Format: functional, organism-based. A digest of the protocol:
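Resistance induction. C. albicans cultures were serially passaged by 100-fold dilution every 24 h in 2 mL RPMI 1640 containing sub-MFC peptide, and the MFC was retested at each passage. A control was passaged in RPMI 1640 alone.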

Data set [6] concerns Escherichia coli. The data set can be described thus: Induction of cell wall permeabilization in Escherichia coli ATCC 25922 assessed as increase in NPN uptake at 2 uM by fluorescence spectrophotometric method relative to control. The class given is functional. Put shortly: (§1)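 Log-phase E. coli ATCC 25922 or C. albicans cgmcc 2.2086 at OD600 0.2 in 5 mM HEPES pH 7.4 with 5 mM glucose was preloaded 30 min with 10 μM NPN, then peptide was added. Fluorescence (ex 350, em 420 nm) was followed until it plateaued and converted to % uptake against a 100% reference. Run in triplicate.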

Data set [7] deals with Candida albicans. The data set can be described thus: Induction of cell wall permeabilization in Candida albicans cgmcc 2.2086 assessed as increase in NPN uptake at 2 uM by fluorescence spectrophotometric method relative to control. The class given is functional. Put shortly:
as §1

The test system of data set [8] is Lipid bilayer. The data set can be described thus: Binding affinity to phosphatidylglycerol/cardiolipin/phosphatidylethanolamine large unilamellar vesicle assessed as induction of calcein leakage after 15 mins by spectrofluorophotometric method. Put shortly: (§2)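 Compositions were PG/CL/PE 2:1:7 w/w/w (E. coli membrane mimic; lines 4,5) and PC/PE/PI/ergosterol 5:4:1:2 w/w/w/w (fungal membrane mimic; lines 2,3). Lipids underwent 20 freeze–thaw cycles and were extruded through 100 nm filters; free calcein was removed by gel filtration.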

Data set [9] has as its system Lipid bilayer. In words: Binding affinity to phosphatidylglycerol/cardiolipin/phosphatidylethanolamine large unilamellar vesicle assessed as induction of calcein leakage at 32 uM after 15 mins by spectrofluorophotometric method relative to control. Put shortly: as §2
The subject of data set [10] is Lipid bilayer. The data set can be described thus: Binding affinity to phosphatidylcholine/phosphatidylethanolamine/phosphatidylinositol/ergosterol large unilamellar vesicle assessed as induction of calcein leakage at 32 uM after 15 mins by spectrofluorophotometric method relative to control. A digest of the protocol: as §2
Data set [11] relates to Escherichia coli. The data set can be described thus: Induction of membrane damage in Escherichia coli ATCC 25922 assessed as appearance of roughened and broken membrane at MBC after 1 hr by atomic force microscopy. Format: functional, organism-based. Put shortly:
(§3)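 E. coli ATCC 25922 was treated at 1× MBC and C. albicans cgmcc 2.2086 at 1× MFC, each for 1 h. Untreated control cells were processed in parallel without peptide. Surface morphology was imaged by AFM and SEM, and ultrastructure by TEM.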

For data set [12], the system named is Candida albicans. In words: Induction of membrane damage in Candida albicans cgmcc 2.2086 assessed as membrane creping at MFC after 1 hr by scanning electron microscopy. The class given is functional, organism-based. Put shortly:
as §3

The test system of data set [13] is Candida albicans. The data set can be described thus: Induction of membrane damage in Candida albicans cgmcc 2.2086 assessed as membrane creping at MFC after 1 hr by atomic force microscopy. The class given is functional, organism-based. Put shortly:
as §3

Data set [14] concerns Candida albicans. The data set can be described thus: Induction of membrane damage in Candida albicans cgmcc 2.2086 assessed as intracellular content leakage at MFC after 1 hr by atomic force microscopy. The class given is functional, organism-based. A digest of the protocol:
(§4)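 E. coli ATCC 25922 or C. albicans cgmcc 2.2086 were treated with peptide at 1× MBC/MFC for 1 h alongside peptide-free controls, then imaged by AFM, SEM or TEM for membrane and ultrastructural changes.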

The test system of data set [15] is Candida albicans. In words: Induction of membrane damage in Candida albicans cgmcc 2.2086 assessed as intracellular content leakage at MFC after 1 hr by transmission electron microscopy. Format: functional, organism-based. Put shortly:
as §4

Data set [16] relates to Escherichia coli. In words: Induction of reactive oxygen species generation in Escherichia coli ATCC 25922 at 32 uM after 1 hr by DCFH-DA dye-based spectrofluorophotometric method relative to control. The class given is functional. Put shortly: (§5)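 Intracellular ROS in peptide-treated cells were compared with untreated cells; values are mean ± SEM of three independent experiments.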

Data set [17] has as its system Candida albicans. In words: Induction of reactive oxygen species generation in Candida albicans cgmcc 2.2086 at 32 uM after 1 hr by DCFH-DA dye-based spectrofluorophotometric method relative to control. The class given is functional. Put shortly: as §5
The test system of data set [18] is Lipopolysaccharide (LPS). The data set can be described thus: Displacement of BODIPY-TR-cadaverine from Escherichia coli O111:B4 LPS at 8 uM after 1 hr by spectrofluorophotometric method relative to control. Put shortly: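 Fluorescence-based displacement assay: peptide displaces BODIPY-TR-cadaverine from LPS; polymyxin B served as the LPS-binding reference.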

The subject of data set [19] is RAW264.7. The data set can be described thus: Induction of endotoxin-neutralization in mouse RAW264.7 cells assessed as inhibition of LPS-induced nitric oxide production after 18 hrs by Griess assay. Format: functional, cell-based. Put shortly: (§6)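 RAW 264.7 cells were stimulated with 50 ng/mL LPS with or without peptide at various concentrations. TNF-α in supernatants was measured by ELISA and NO by Griess reagent. Mean ± SEM of three independent experiments, compared against LPS alone.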
(The Griess reaction detects nitrite, a stable product of nitric oxide.)

Data set [20] concerns RAW264.7. The data set can be described thus: Induction of endotoxin-neutralization in mouse RAW264.7 cells assessed as inhibition of LPS-induced nitric oxide production at 16 uM after 18 hrs by Griess assay relative to control. The settings on record: RAW264.7, 18 h. The class given is functional. A digest of the protocol: as §6
Data set [21] concerns RAW264.7. The data set can be described thus: Induction of endotoxin-neutralization in mouse RAW264.7 cells assessed as inhibition of LPS-induced TNFalpha secretion at 2 uM after 18 hrs by ELISA. The class given is functional, cell-based. A digest of the protocol: as §6
(In general: An ELISA detects its analyte on a solid surface through an enzyme-linked reagent.)

Data set [22] deals with RAW264.7. In words: Immunostimulatory activity in mouse RAW264.7 cells assessed as induction of TNFalpha secretion by ELISA. The class given is cell-based. A digest of the protocol: (§7)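 RAW 264.7 macrophages were exposed to peptide at various concentrations. TNF-α in culture supernatants was measured by ELISA and NO by Griess reagent. Values are means ± SEM of three independent experiments.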

For data set [23], the system named is RAW264.7. The data set can be described thus: Immunostimulatory activity in mouse RAW264.7 cells assessed as induction of nitric oxide production by Griess assay. Format: cell-based. A digest of the protocol:
as §7

The test system of data set [24] is Lipid bilayer. In words: Binding affinity to phosphatidylglycerol/cardiolipin/phosphatidylethanolamine large unilamellar vesicle assessed as induction of calcein leakage at 2 to 32 uM after 15 mins by spectrofluorophotometric method. A digest of the protocol: (§8)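 Large unilamellar vesicles were made from PG/CL/PE (2:1:7), PC/PE/PI/ergosterol (5:4:1:2) or PC/cholesterol (10:1), loaded with 70 mM calcein in Tris/NaCl/EDTA buffer at pH 7.4, frozen and thawed 20 times, and extruded through 100 nm filters. Free dye was removed by gel filtration, and peptide-induced calcein release was measured.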

Data set [25] has as its system Lipid bilayer. In words: Binding affinity to phosphatidylcholine/phosphatidylethanolamine/phosphatidylinositol/ergosterol large unilamellar vesicle assessed as induction of calcein leakage at 2 to 32 uM after 15 mins by spectrofluorophotometric method. Put shortly:
as §8

Turning to H-RRIRIIIRIRR-NH2, the minimal inhibitory concentration (MIC) (usually the lowest concentration found to suppress growth) in data set [1] stood at 4 µM; in data set [2] it was 4 µM; in data set [3] it was 8 µM. Further, the Activity in data set [4] was above 99.99%; in data set [6], above 70%; in [7] it was 20%; in data set [8] it was “Dose-dependent effect”; in data set [9] it was 63%; in [10], 62%. Also, the Activity entry in data set [22] and in [23] was “Non-Toxic” each time. In addition, the outcome in data set [5], in data set [11], in [12], in [13], in [14] and in data set [15] was Active. Moreover, the “fold change (FC)” value is reported as 2 in data set [16] and 14 in data set [17]. The values for the inhibition in [18] and in data set [19] were 95% and “Dose-dependent effect”, respectively. The inhibition – broadly, the share of the control response that was lost under treatment – at 16 µM in data set [20] was 100%. The inhibition result in data set [21] is “Active”.

Consider `CC[C@H](C)[C@H](NC(=O)CN)C(=O)NCC(=O)N[C@@H](C)C(=O)N[C@H](C(=O)N[C@@H](CC(C)C)C(=O)N[C@@H](CCCCN)C(=O)N[C@H](C(=O)N[C@@H](CC(C)C)C(=O)N[C@H](C(=O)N[C@H](C(=O)NCC(=O)N[C@@H](CC(C)C)C(=O)N1CCC[C@H]1C(=O)N[C@@H](C)C(=O)N[C@@H](CC(C)C)C(=O)N[C@H](C(=O)N[C@@H](CO)C(=O)N[C@@H](Cc1c[nH]c2ccccc12)C(=O)N[C@H](C(=O)N[C@@H](CCCCN)C(=O)N[C@@H](CCCNC(=N)N)C(=O)N[C@@H](CCCCN)C(=O)N[C@@H](CCCNC(=N)N)C(=O)N[C@@H](CCC(N)=O)C(=O)N[C@@H](CCC(N)=O)C(N)=O)[C@@H](C)CC)[C@@H](C)CC)[C@@H](C)O)[C@@H](C)O)C(C)C)C(C)C` [MELITTIN], for which the outcome in data set [24] and in [25] was Active.

The values above are taken from ChEMBL document CHEMBL4177755, “Combating Drug-Resistant Fungi with Novel Imperfectly Amphipathic Palindromic Peptides” (J Med Chem, 2018).
